Measured values from ChEMBL document CHEMBL2086284, “(Z)-1-aryl-3-arylamino-2-propen-1-ones, highly active stimulators of tubulin polymerization: synthesis, structure-activity relationship (SAR), tubulin polymerization, and cell growth inhibition studies” (J Med Chem, 2012).
Activity calls are given as the source filed them. No cut-off for these calls is given here.

Legend:
HeLa [1] = test: Induction of mitotic arrest in human HeLa cells assessed as increase of phosphorylated histone H3 at Ser10 level at 1 uM after 24 hrs by Western blotting relative to control; type: functional
How it was run: (§1)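 HeLa treated with 1 μM and harvested at set times. Pellets were frozen, then lysed in HEPES/Triton X-100/NaCl buffer, pH 7.5, with phosphatase and protease inhibitors. Blots were probed sequentially for phospho-histone H3 (Ser10), histone H3, cyclin B1, PLK-1 and BubR1, with GAPDH as loading control. Antibodies: primary 1:1000, secondary 1:10,000. Fold increase is relative to control. N=3.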

HeLa [2] = test: Induction of mitotic arrest in human HeLa cells assessed as increase of phosphorylated histone H3 at Ser10 level at 1 uM after 6 hrs by Western blotting; type: functional, cell-based; how it was run: as §1
[3] = Cytotoxicity against human COLO320 cells after 96 hrs by trypan blue exclusion assay; type: functional, cell-based; conditions: COLO 320, 96 h
How it was run: (§2)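 Cells grown in DMEM or RPMI with 10% FBS and penicillin-streptomycin. Seeded at 1.0 × 10^5 cells/mL/well in 6-well dishes; compounds were added 24 h later at various concentrations. Viable cells were counted by trypan blue exclusion from duplicate wells after 96 h of treatment, giving a dose-response endpoint.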

[4] = Cytotoxicity against human MESSA/DX5 cells after 96 hrs by trypan blue exclusion assay; type: functional, cell-based; conditions: MES-SA/Dx5, 96 h; how it was run: as §2
BT-20 = test: Cytotoxicity against estrogen receptor-deficient human BT20 cells after 96 hrs by trypan blue exclusion assay; type: functional, cell-based; conditions: BT-20, 96 h; how it was run: as §2
MCF7 = test: Cytotoxicity against human MCF7 cells expressing estrogen receptor after 96 hrs by trypan blue exclusion assay; type: functional, cell-based; conditions: MCF7, 96 h; how it was run: as §2
HeLa [5] = test: Induction of mitotic arrest in human HeLa cells assessed as increase of phosphorylated cyclin B1 level at 1 uM after 6 hrs by Western blotting relative to control; type: functional; how it was run: as §1
HCT-15 = test: Cytotoxicity against human HCT15 cells after 96 hrs by trypan blue exclusion assay; type: functional, cell-based; conditions: HCT-15, 96 h; how it was run: as §2
SNU-5 = test: Cytotoxicity against human SNU5 cells after 96 hrs by trypan blue exclusion assay; type: functional, cell-based; conditions: SNU-5, 96 h; how it was run: as §2
A549 = test: Cytotoxicity against human A549 cells after 96 hrs by trypan blue exclusion assay; type: functional, cell-based; conditions: A549, 96 h; how it was run: as §2
DU-145 [6] = test: Cytotoxicity against androgen receptor-deficient human DU145 cells after 96 hrs by trypan blue exclusion assay; type: functional, cell-based; conditions: DU-145, 96 h; how it was run: as §2
SK-BR-3 = test: Cytotoxicity against estrogen receptor-deficient human SKBR3 cells after 96 hrs by trypan blue exclusion assay; type: functional, cell-based; conditions: SK-BR-3, 96 h; how it was run: as §2
HeLa [7] = test: Induction of mitotic arrest in human HeLa cells assessed as unbound chromosome outside metaphase plate at 0.25 uM after 18 hrs by FITC-conjugated DAPI staining based fluorescence microscopy; type: functional, cell-based
How it was run: (§3)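 HeLa grown on glass coverslips and exposed for 18 h to test agent (0.25 or 0.5 μM), paclitaxel or vincristine (0.005 μM), or DMSO. Cells were fixed in 4% paraformaldehyde, blocked, permeabilised, and stained with FITC anti-α-tubulin (1:400) and then DAPI (0.5 ug/mL). Mitotic spindles or interphase cytoplasmic microtubules were scored by fluorescence microscopy at 100x.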

HeLa [8] = test: Induction of mitotic arrest in human HeLa cells assessed as increase of phosphorylated PLK1 level at 1 uM after 6 hrs by Western blotting relative to control; type: functional; how it was run: as §1
Raji = test: Cytotoxicity against human Raji cells after 96 hrs by trypan blue exclusion assay; type: functional, cell-based; how it was run: as §2
DU-145 [9] = test: Cell cycle arrest in human DU145 cells assessed as accumulation at G2/M phase at 2.5 uM by propidium iodide staining based FACS analysis; type: functional; conditions: TDE = time-dependent effect
How it was run: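 DU145 plated at 1.0 × 10^6 cells/dish and dosed 24 h later at 2.5 μM. Floating and trypsinised cells were pooled at 24, 48 and 72 h, fixed in ice-cold 70% ethanol for at least 24 h, stained 30 min at 37 °C with propidium iodide and RNase A, and analysed for DNA content by flow cytometry.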

HeLa [10] = test: Induction of mitotic arrest in human HeLa cells assessed as increase of phosphorylated BUBR1 level at 1 uM after 6 hrs by Western blotting relative to control; type: functional; how it was run: as §1
DU-145 [11] = test: Cell cycle arrest in human DU145 cells assessed as accumulation at G2/M phase after 24 hrs using propidium iodide staining by FACS analysis; type: functional, cell-based
How it was run: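 DU145 plated at 1.0 × 10^6 cells per dish, treated 24 h later for 24 h across a range of concentrations. Cells were fixed in ice-cold 70% ethanol, stained with propidium iodide plus RNase A for 30 min at 37 °C, and DNA content was read by flow cytometry. Phases: G1 (2N), S (>2N<4N), G2/M (4N). N=3.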

HeLa [12] = test: Inhibition of cytoplasmic microtubule polymerization in human HeLa cells at 0.5 uM after 18 hrs by FITC-conjugated DAPI staining based fluorescence microscopy; type: cell-based; how it was run: as §3
SK-MEL-28 = test: Cytotoxicity against human SK-MEL-28 cells after 96 hrs by trypan blue exclusion assay; type: functional, cell-based; conditions: SK-MEL-28, 96 h; how it was run: as §2
[13] = Cytotoxicity against human HTB-126 cells after 96 hrs by trypan blue exclusion assay; type: functional, cell-based; conditions: HTB126, 96 h; how it was run: as §2
NCI-N87 = test: Cytotoxicity against human NCI-N87 cells after 96 hrs by trypan blue exclusion assay; type: functional, cell-based; conditions: NCI-N87, 96 h; how it was run: as §2
[14] = Cytotoxicity against human MES-SA cells after 96 hrs by trypan blue exclusion assay; type: functional, cell-based; how it was run: as §2
HeLa [15] = test: Induction of apoptosis in human HeLa cells assessed as cleavage of PARP at 1 uM after 24 hrs by Western blot analysis; type: functional, cell-based
How it was run: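 HeLa exposed to 1.0 μM for a time course. Lysates were resolved on 10% SDS-PAGE, blotted to nitrocellulose and probed with anti-PARP (primary 1:1000, secondary 1:10,000), with ECL detection. Cleaved PARP was taken as the apoptosis/caspase-3 marker. N=3.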

HeLa [16] = test: Induction of mitotic arrest in human HeLa cells assessed as dispersed chromosome spread with three or more tubulin bundles at 0.5 uM after 18 hrs by FITC-conjugated DAPI staining based fluorescence microscopy; type: functional, cell-based; how it was run: as §3
Caco-2 = test: Cytotoxicity against human Caco2 cells after 96 hrs by trypan blue exclusion assay; type: functional, cell-based; conditions: Caco-2, 96 h; how it was run: as §2
PANC-1 = test: Cytotoxicity against human PANC1 cells after 96 hrs by trypan blue exclusion assay; type: functional, cell-based; conditions: PANC-1, 96 h; how it was run: as §2
K562 = test: Cytotoxicity against human K562 cells after 96 hrs by trypan blue exclusion assay; type: functional, cell-based; conditions: K562, 96 h; how it was run: as §2
BT-474 = test: Cytotoxicity against human BT474 cells expressing estrogen receptor after 96 hrs by trypan blue exclusion assay; type: functional, cell-based; conditions: BT-474, 96 h; how it was run: as §2
HeLa [17] = test: Induction of mitotic arrest in human HeLa cells assessed as increase of phosphorylated Bcl2 level at 1 uM after 24 hrs by Western blotting relative to control; type: functional
MIA PaCa-2 = test: Cytotoxicity against human MIAPaCa2 cells after 96 hrs by trypan blue exclusion assay; type: functional, cell-based; conditions: MIA PaCa-2, 96 h; how it was run: as §2
HeLa [18] = test: Cytotoxicity against human HeLa cells after 96 hrs by trypan blue exclusion assay; type: functional, cell-based; how it was run: as §2

Compound: COc1ccc(N/C=C\C(=O)c2cc(OC)c(OC)c(OC)c2Br)cc1O
- fold change (FC) (HeLa [1]): 121
- Activity (HeLa [2]): Active
- IC50 [3]: 0.15 µM
- IC50 [4]: 0.5 µM
- IC50 (BT-20): 0.75 µM
- IC50 (MCF7): 0.4 µM
- fold change (FC) (HeLa [5]): 2.5
- IC50 (HCT-15): 0.04 µM
- IC50 (SNU-5): 0.25 µM
- IC50 (A549): 0.9 µM
- IC50 (DU-145 [6]): 0.06 µM
- IC50 (SK-BR-3): 0.3 µM
- Activity (HeLa [7]): Active
- fold change (FC) (HeLa [8]): 2.5
- IC50 (Raji): 0.2 µM
- Activity (DU-145 [9]): tde
- fold change (FC) (HeLa [10]): 2.95
- Activity (DU-145 [11]): Dose-dependent effect
- inhibition (HeLa [12]): inactive
- IC50 (SK-MEL-28): 0.2 µM
- IC50 [13]: 0.1 µM
- IC50 (NCI-N87): 0.3 µM
- IC50 [14]: 0.25 µM
- Activity (HeLa [15]): Active
- Activity (HeLa [16]): Active
- IC50 (Caco-2): 0.25 µM
- IC50 (PANC-1): 0.2 µM
- IC50 (K562): 0.1 µM
- IC50 (BT-474): 0.1 µM
- fold change (FC) (HeLa [17]): 88
- IC50 (MIA PaCa-2): 0.8 µM
- IC50 (HeLa [18]): 0.2 µM
